ChEMBL document CHEMBL1268841, “Synthesis and antifungal activity of benzofuran-5-ols” (2010)
Values after ≈ are worked out from the molar mass of the structure shown.

Legend:
Assay type in all cases: functional
Aspergillus flavus = test: Antifungal activity against Aspergillus flavus KCCM 11899 after 2 days; conditions: KCCM 11899, 48 h
Outline: (§1)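 Twofold broth dilution in modified Sabouraud dextrose broth. Inoculum about 1 × 10⁵ cells/mL. Agents tested at final concentrations of 0.2 to 50.0, with fluconazole and 5-fluorocytosine as standards.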

Cryptococcus neoformans = test: Antifungal activity against Cryptococcus neoformans KCCM 50564 after 1 day; conditions: KCCM 50564, 24 h
Outline: (§2)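 MIC found by twofold broth dilution in modified Sabouraud dextrose broth. Approximately 1 × 10⁵ cells/mL inoculated. Final agent concentrations ranged from 0.2 to 50.0, compared against fluconazole and 5-fluorocytosine. Read after 1 day at 37 °C.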

Pichia kudriavzevii = test: Antifungal activity against Candida krusei KCCM 11655 after 1 day; conditions: KCCM 11655, 24 h; outline: as §2
Aspergillus niger = test: Antifungal activity against Aspergillus niger KCTC 1231 after 2 days; conditions: KCTC 1231, 48 h; outline: as §1
Candida albicans = test: Antifungal activity against Candida albicans KCCM 50235 after 1 day; conditions: KCCM 50235, 24 h; outline: as §2
Candida tropicalis = test: Antifungal activity against Candida tropicalis KCCM 50662 after 1 day; conditions: KCCM 50662, 24 h; outline: as §2

Compound | MIC (Aspergillus flavus) [µg/mL] | MIC (Cryptococcus neoformans) [µg/mL] | MIC (Pichia kudriavzevii) [µg/mL] | MIC (Aspergillus niger) [µg/mL] | MIC (Candida albicans) [µg/mL] | MIC (Candida tropicalis) [µg/mL]
COC(=O)c1c(N)oc2c(C)c(C)c(O)cc12 | 25 (≈ 106 µM) | 25 (≈ 106 µM) | 25 (≈ 106 µM) | 6.3 (≈ 26.8 µM) | 50 (≈ 213 µM) | 50 (≈ 213 µM)
COC(=O)c1c(N)oc2cc(C)c(O)cc12 | 25 (≈ 113 µM) | 12.5 (≈ 56.5 µM) | 3.2 (≈ 14.5 µM) | 12.5 (≈ 56.5 µM) | 25 (≈ 113 µM) | 25 (≈ 113 µM)
COC(=O)c1c(N)oc2ccc(O)cc12 | 12.5 (≈ 60.3 µM) | 12.5 (≈ 60.3 µM) | 6.3 (≈ 30.4 µM) | 3.2 (≈ 15.4 µM) | 1.6 (≈ 7.72 µM) | 3.2 (≈ 15.4 µM)
CCOC(=O)c1c(N)oc2ccc(O)cc12 | 6.3 (≈ 28.5 µM) | 12.5 (≈ 56.5 µM) | 12.5 (≈ 56.5 µM) | 3.2 (≈ 14.5 µM) | 1.6 (≈ 7.23 µM) | 3.2 (≈ 14.5 µM)
COC(=O)c1c(N)oc2cc(Cl)c(O)cc12 | 6.3 (≈ 26.1 µM) | 12.5 (≈ 51.7 µM) | 25 (≈ 103 µM) | 6.3 (≈ 26.1 µM) | 25 (≈ 103 µM) | 12.5 (≈ 51.7 µM)
CCOC(=O)c1c(N)oc2cc(Cl)c(O)cc12 | 12.5 (≈ 48.9 µM) | 50 (≈ 196 µM) | 25 (≈ 97.8 µM) | 25 (≈ 97.8 µM) | 12.5 (≈ 48.9 µM) | 12.5 (≈ 48.9 µM)
CCOC(=O)c1c(N)oc2c(C)cc(O)c(C)c12 | 12.5 (≈ 50.1 µM) | 12.5 (≈ 50.1 µM) | 3.2 (≈ 12.8 µM) | 12.5 (≈ 50.1 µM) | 6.3 (≈ 25.3 µM) | 6.3 (≈ 25.3 µM)
Cc1cc2oc(N)c(C#N)c2cc1O | 12.5 (≈ 66.4 µM) | 3.2 (≈ 17 µM) | 0.8 (≈ 4.25 µM) | > 50 | 50 (≈ 266 µM) | > 50
N#Cc1c(N)oc2ccc(O)cc12 | 12.5 (≈ 71.8 µM) | 12.5 (≈ 71.8 µM) | 25 (≈ 144 µM) | 6.3 (≈ 36.2 µM) | 12.5 (≈ 71.8 µM) | 6.3 (≈ 36.2 µM)
Cc1c(O)ccc(O)c1C | 12.5 (≈ 90.5 µM) | 12.5 (≈ 90.5 µM) | 25 (≈ 181 µM) | 50 (≈ 362 µM) | 50 (≈ 362 µM) | > 50
COC(=O)c1c(N)oc2c(C)c(C)c(O)c(Sc3ccccc3)c12 | 25 (≈ 72.8 µM) | 1.6 (≈ 4.66 µM) | 6.3 (≈ 18.3 µM) | 12.5 (≈ 36.4 µM) | 25 (≈ 72.8 µM) | 25 (≈ 72.8 µM)
COC(=O)c1c(N)oc2c(C)c(C)c(O)c(Sc3ccc(C)cc3)c12 | 25 (≈ 69.9 µM) | 6.3 (≈ 17.6 µM) | 3.2 (≈ 8.95 µM) | 25 (≈ 69.9 µM) | 25 (≈ 69.9 µM) | 25 (≈ 69.9 µM)
COC(=O)c1c(N)oc2c(C)c(C)c(O)c(Sc3ccc(C)c(C)c3)c12 | 3.2 (≈ 8.61 µM) | 1.6 (≈ 4.31 µM) | 3.2 (≈ 8.61 µM) | 12.5 (≈ 33.7 µM) | 25 (≈ 67.3 µM) | 25 (≈ 67.3 µM)
COC(=O)c1c(N)oc2c(C)c(C)c(O)c(Sc3cccc(F)c3)c12 | 3.2 (≈ 8.85 µM) | 6.3 (≈ 17.4 µM) | 25 (≈ 69.2 µM) | 1.6 (≈ 4.43 µM) | > 50 | 50 (≈ 138 µM)
COC(=O)c1c(N)oc2c(C)c(C)c(O)c(Sc3cccc(C)c3)c12 | > 50 | 1.6 (≈ 4.48 µM) | > 50 | > 50 | > 50 | > 50
COC(=O)C(C#N)C1=C(Cl)C(=O)C(C)=C(C)C1=O (stereo not drawn) | 12.5 (≈ 46.7 µM) | 6.3 (≈ 23.5 µM) | 25 (≈ 93.4 µM) | 25 (≈ 93.4 µM) | 50 (≈ 187 µM) | 50 (≈ 187 µM)
OC(Cn1cncn1)(Cn1cncn1)c1ccc(F)cc1F [FLUCONAZOLE] | 25 (≈ 81.6 µM) | 6.3 (≈ 20.6 µM) | 12.5 (≈ 40.8 µM) | 12.5 (≈ 40.8 µM) | 50 (≈ 163 µM) | 6.3 (≈ 20.6 µM)
Nc1nc(=O)[nH]cc1F [FLUCYTOSINE] | 6.3 (≈ 48.8 µM) | 12.5 (≈ 96.8 µM) | 12.5 (≈ 96.8 µM) | 12.5 (≈ 96.8 µM) | 6.3 (≈ 48.8 µM) | 6.3 (≈ 48.8 µM)
